Variants at the floor of the assay were thinned out.
B1: tRNA (parent)
chain: CUCUCGGUAGCCAAGUUGGUUUAAGGCGCAAGACUUUAAUUUAUCACUACGAAAUCUUGAGAUCGGGCGUUCGACUCGCCCCCGGGAGAUUUUUUCCUCGAGCAA

Variants of: B1
Experiment: nonsense suppression (GFP-seq) (ratio to wild type); higher = more function; SUP4oc tRNA, yeast GFP reporter sort-seq
Method in brief: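 Yeast were grown in raffinose/galactose medium with 80 mg/L adenine, each strain bearing a genome-integrated ochre-suppressor tRNA variant from a ~3% random-mutation library, a galactose-driven GFP ochre reporter, and RFP. After sorting into GFP/RFP bins, every bin was sequenced on an Illumina platform at phred ≥30. The GFPSEQ value, a measure of nonsense suppression, is the weighted bin median GFP/RFP relative to the unmutated parent tRNA, using each variant's estimated cell share per bin as the weight. Only variants with ≥100 reads and ≥30 cells were included.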

Variant	nonsense suppression
C34U G69A A89C	≤ 0.026
U55A U76A G86A	≤ 0.026
U55A C64G	≤ 0.026
A30U U63A	0.157
A30U	0.575
A33G A54U	0.0526
A54C A74G	0.0575
A54C A74C	≤ 0.026
G32U G66A	≤ 0.026
A31G A87G	0.762
A30G C83A	≤ 0.026
A30U C64U	≤ 0.026
U35A G73U G84C	≤ 0.026
C34G G61A	0.0334
C34G G61C	≤ 0.026
A30U A74C	0.0264
A30U A74U	0.0497
A31G C82U	0.25
C34G U55C	0.276
C34A U55C G66A	≤ 0.026
A33G C79U	0.0403
A33G C80U	0.0422
A30U C79U	0.144
A30U C79G	≤ 0.026

Variant	nonsense suppression
A31U A60C G66C U70A G85A	≤ 0.026
A31U A60C C75A	0.184
A31U A62U	0.0539
U35C G61A	0.0378
C34A A54U U71A C75A	≤ 0.026
G32U C56G	0.207
A30G A33U	≤ 0.026
A31C G59C	≤ 0.026
G32C U76A	≤ 0.026
A54U C81A	≤ 0.026
A31G U71G	≤ 0.026
G32U U76C	≤ 0.026
A33C U35C C83A	≤ 0.026
A54G G61A U76C C77G	≤ 0.026
U55C A74G	0.144
A31G U57C G78A G86A	≤ 0.026
A54C U58A	0.135
A54U U63G	0.659
A54U U63C	0.798
A54U U63A	0.864
A54C G84U	0.0301
A54C G61C	0.216
A54C G61A	0.334
C34U G59U	≤ 0.026

Variant	nonsense suppression
C34A U63A C82G	≤ 0.026
A30U A31U	0.035
A30U A31G	0.25
A54U C64U	0.0513
U35C G73A	≤ 0.026
C34U A54C C56G G73A G88C	≤ 0.026
C34G U71G	≤ 0.026
A33U U55G	0.167
A31C C56G	≤ 0.026
U35G G59U A60G	≤ 0.026
A31U G59A C80U	≤ 0.026
A31U C81U	0.0322
A30G C75U	1.19
U35C A74G	≤ 0.026
A54U G85U	1.01
A54U G85C	0.208
U35C U63G	0.0352
A54U A60C	0.279
A54U A60U	0.965
A30G G59A G73C	≤ 0.026
A31G A60C	0.177
A31U U63G	0.0763
A31U U63A	0.0391
A31G G67C G85A	≤ 0.026

Variant	nonsense suppression
U35C C83G	≤ 0.026
A31G A33G U55C G61A	0.727
A30U G69U C80U	≤ 0.026
A31U C64U C72U	≤ 0.026
A31G G84A	≤ 0.026
U35A G59A G67A	≤ 0.026
A30G A74G	0.098
A30G A74U	0.028
A30G A74C	0.0554
C34G C72A	≤ 0.026
C34A G69A	≤ 0.026
A54G C79U	0.0263
A54C C82U	0.211
U35C C77A G85C	≤ 0.026
A33U C34U	≤ 0.026
A54C C68G	≤ 0.026
A31U U55C	0.0547
C34U A62G	≤ 0.026
C34G C81A	≤ 0.026
A33C U63A	≤ 0.026
A30U U35G G65U	≤ 0.026
A54C C81U	0.21
A31G C77A	≤ 0.026
A54U A89C	≤ 0.026

Variant	nonsense suppression
A54U C56G C72A	≤ 0.026
G32C A62G C80U	≤ 0.026
A33G A74C C80A	≤ 0.026
A30G G78A	0.101
U55A G67U	≤ 0.026
A54G U71A	≤ 0.026
C34A G65C G85C	≤ 0.026
A31G C79U	0.77
A33G U58A	≤ 0.026
A31U G73C C81G	≤ 0.026
C34U A60G	0.0428
A33C U55C C64G U76C	≤ 0.026
A54C A60G	0.0773
A54C A60U	1.09
A31U C81A C82G	≤ 0.026
A31C G61A C75G	≤ 0.026
A30G A54C	0.077
A30G A54U	1.2
G32U U55G A62C	≤ 0.026
A30G U76A	0.043
G32C C56G A60C	0.275
A30G G59C A60C	≤ 0.026
A31G U63A	0.684
A31G U63G	0.0741

Variant	nonsense suppression
A31G U63C	0.333
A54C G73C	0.0591
A31C A62G G78A	≤ 0.026
A31U U76A	0.0413
A33G A87G	0.0348
C34U A60C C72A	≤ 0.026
C34A A87G	≤ 0.026
A33C C56A U58G G85U	≤ 0.026
U55C C75A	1.05
U55C C75G	1.16
C34G G86U	≤ 0.026
G32C C81G	≤ 0.026
A31G A33G C56A G65U	≤ 0.026
A30U A60U C68U	0.0354
A31U U57A	0.963
A31G G61C	0.275
A31G G61A	0.8
A30U A89U	0.0434
A31G A74U	0.029
U35G C68G C82U	≤ 0.026
G32U U70C	≤ 0.026
A30G G85C	≤ 0.026
A30G G85A	0.793
A30U A62G C81G	≤ 0.026

Variant	nonsense suppression
C34A C68A A87U	≤ 0.026
A30G U55G U63G C64A	≤ 0.026
C34U C81A G88C	≤ 0.026
G32U U71C G84A	≤ 0.026
A30U U58A	0.89
U55C A87C	0.0719
U35A U57G C81U G85C A87U	≤ 0.026
U55A U70C	≤ 0.026
A30U U58A G78U	0.776
C34G G69C	≤ 0.026
A31U U55G G67C	≤ 0.026
G32A A62G U71G G78A G85A	≤ 0.026
A31C C72G G78U	≤ 0.026
G32A U76G	≤ 0.026
U55A U71A	≤ 0.026
A54U C79U	0.571
A30U C81A	0.0383
A31G G67U A74G U76G C81A	≤ 0.026
A31U	0.177
A31G	1.08
A33C G61U G66U	≤ 0.026
C34U G61C	0.0481
C34U G61A	0.0297
A31U C56A U70C A89G	≤ 0.026

Variant	nonsense suppression
C34U A74C C79A	≤ 0.026
U35C U70A	≤ 0.026
C34U U70A	≤ 0.026
C34G G78C	≤ 0.026
A31C U76G	≤ 0.026
A54C G67U	≤ 0.026
U35G U55C G61C G73U	≤ 0.026
A54C C80U	0.194
A54C C80G	0.0733
A31C A60U	0.222
U55A C56A C64A U70C	≤ 0.026
C34U G65A U70A	≤ 0.026
A33G G59A C77A C83A G88A	≤ 0.026
A33G G61C	0.034
A33G G61A	0.0709
A33G G61U	0.119
A54C G86C	0.0725
G32A C79A G88A	≤ 0.026
A31U G73U	≤ 0.026
G32C U63C	≤ 0.026
A33U G85A	0.0389
A33G U55A A74C	≤ 0.026
A54G G73A	0.122
A31G C34G U76G	≤ 0.026

Variant	nonsense suppression
A54C G69C C75U U76G G85C	≤ 0.026
C34U C77G C79G A89U	≤ 0.026
A33G A87U G88U	≤ 0.026
A33U U57C A62G	≤ 0.026
A30U G85A	0.52
A30U G85U	0.0315
A54C C75G	1.15
A54C C75U	1.22
A33G U57A	≤ 0.026
A54U G67A	0.0673
A31G C75U	1.05
A31G C75A	1.06
A33C U55C C56U G66U C79G	≤ 0.026
A33U U55C U63A U70C	≤ 0.026
A30U U76G	0.0538
A30U G67A G73U A74G C81A	≤ 0.026
A33G G84U	0.222
A33U G73C	≤ 0.026
A54U A87G	0.867
A31U U70C	≤ 0.026
A31U U70A	≤ 0.026
A30G U71A	0.05
A30G U71C	0.035
A30U G32U C56A U58G	1.11

Variant	nonsense suppression
U55A A74C G88A	≤ 0.026
A54U G61U	1.16
A54U G61A	0.611
A33C C56A G78A	≤ 0.026
A33G G88C	≤ 0.026
A54C U57A	0.0382
A54U U76C	1.08
A54U G84U	0.0565
A54C A87G	0.59
A31U G59C	≤ 0.026
G32U C79A	≤ 0.026
A54U G65A	0.0335
C34G A74U	≤ 0.026
A30U G84U	0.423
A31U C75A	0.758
A30U A60G	0.27
A30U A60U	0.769
A30G A60G	0.108
A54C U76C	0.232
A30U A54C	0.0467
A33U U63A	0.0268
U55A A60C C75U G78C C79G A89G	≤ 0.026
A54U C56A C72U	≤ 0.026
A30U C77G	0.0332

Variant	nonsense suppression
A30U C77U	≤ 0.026
A31G U71A G73A C77U	≤ 0.026
G32C A62U G65C C80A G88A	≤ 0.026
U35G G85U	≤ 0.026
A33U A60U	0.204
A30G C82U	0.0497
A33U G69C G73A	≤ 0.026
G32C C34G U35C	≤ 0.026
A30U C82G	≤ 0.026
C34U U35G U57C G61A C82U	≤ 0.026
A31C U57A	0.219
U35G C56A G61U U63A	≤ 0.026
A30U U55C A87C A89U	0.0456
U55C	1.09
A31C G66C G85U	≤ 0.026
A31G U70C	0.0279
A30G C77U	≤ 0.026
U55A G85C	≤ 0.026
A33G G86C	0.0374
U55C C64G	0.0515
G32U A54C C81G	≤ 0.026
G32A U70A C72A	≤ 0.026
A33C U71G G86A	≤ 0.026
A31U A60C	0.0348

Variant	nonsense suppression
A31U A60U	0.647
A33G G85C	0.0351
A31G C83U	0.0743
A31G C83A	0.0481
A30G G73A C75A	0.318
A54C U63C	0.729
A54C U63G	0.0506
A54C U63A	0.377
A30G C72G	0.0409
C34G G78A C81G	≤ 0.026
A31C A60U C75A	1.23
A31G C34U	≤ 0.026
A30U G61A	0.0365
A33U C75A	0.192
A30G C79U	0.207
A33G C75U	0.275
A33G C75G	0.216
A33G C75A	0.235
A54C U71C	0.0406
A54C U71G	≤ 0.026
C34G C64U	≤ 0.026
A31C G84U	≤ 0.026
A30U G69C C72U	≤ 0.026
A54U G69C C81G	≤ 0.026

Variant	nonsense suppression
A31G U57A	0.136
C34A U55A C80A	≤ 0.026
A31C G32U	≤ 0.026
A54C U76G A89G	≤ 0.026
A30U C68G	≤ 0.026
C34G U57A	≤ 0.026
A31U G85A	0.164
A33G U57A U76C	≤ 0.026
A33C G61A A62G G73C	≤ 0.026
A33G U76C	0.0419
A33G U76G	≤ 0.026
A30G A89C	0.0603
A30G A89U	0.0271
A33G U63A	0.031
A33G U63C	0.11
A31U G61U	0.0345
A31G U35C	0.0321
A31G U35A	0.0292
A54C C64U	0.0402
G32U U63A C82U	0.0283
A54G C72A	≤ 0.026
A30U A31U C80A	≤ 0.026
A54C G78A	0.107
A54U A62G	0.0321

Variant	nonsense suppression
A31G G73A	0.366
C34G U70G	≤ 0.026
A33C U57G C64G	≤ 0.026
A54C	1.16
A54U	1.04
A30U U55G G78C A89C	≤ 0.026
A33G A54G A74C	≤ 0.026
A33G G66C	0.0263
A33U U71A	≤ 0.026
A30G U63C	0.205
A54C G85C	0.0904
U35A U70C G73U C81U	≤ 0.026
A54G G67C	≤ 0.026
A33G	0.346
A33U	0.0699
A54C G65U	0.0425
A31G A54C	0.0977
A31G A54U	0.627
C34U U63C G85C	≤ 0.026
A30G C64U	0.0605
A30G G61C	0.251
A30G G61A	0.75
